Hck-Nef inh – blocks Nef-activated human Hck kinase | P08631 | Recombinant Hck-YEEI plus Nef, Z-Lyte FRET kinase assay | inhibition, % at 20 µM | hit rate 0.68% among 220,000 | AID 463187;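 active means Hck-Nef kinase inhibition above about 50%, limit read from the data; inactive means inhibition below that limit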;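 further: 0% = DMSO with Hck plus Nef and 100% = Hck alone without Nef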
Target sequence (P08631 whole entry, looked up): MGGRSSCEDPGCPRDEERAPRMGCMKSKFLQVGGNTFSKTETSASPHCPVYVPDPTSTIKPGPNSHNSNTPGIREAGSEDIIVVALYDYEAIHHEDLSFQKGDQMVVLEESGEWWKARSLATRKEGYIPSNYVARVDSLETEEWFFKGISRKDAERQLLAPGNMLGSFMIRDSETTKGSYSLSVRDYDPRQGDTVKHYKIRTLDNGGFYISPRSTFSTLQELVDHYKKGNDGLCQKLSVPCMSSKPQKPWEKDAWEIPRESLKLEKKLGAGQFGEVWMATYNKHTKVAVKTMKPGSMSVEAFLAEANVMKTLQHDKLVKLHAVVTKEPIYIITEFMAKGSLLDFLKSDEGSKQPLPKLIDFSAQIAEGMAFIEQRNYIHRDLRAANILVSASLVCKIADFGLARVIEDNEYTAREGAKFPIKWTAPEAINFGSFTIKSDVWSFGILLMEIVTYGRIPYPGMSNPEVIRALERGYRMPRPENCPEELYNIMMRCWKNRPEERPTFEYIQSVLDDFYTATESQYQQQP
RanGTP-Impb inh – disruptors of Ran-importin-beta complex formation – biochemical, FRET, CFP-Ran, YFP-importin-beta, homogeneous, primary screen | cell-free CFP-Ran/YFP-importin-beta FRET ratio | inhibition, % (no concentration beside the values) | hit rate 1.1% among 300,000 | AID 2216;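 active means more than half of the replicate wells show a fall in the fluorescence ratio signal beyond about 16%, limit read from the data, passing the limit was not always enough; inconclusive means exactly half of the replicate wells pass the set limit; inactive means fewer than half of replicates pass the limit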;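 further: 0% = DMSO wells and 100% = Ran loaded with GDP instead of GTP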
p97 ATPase inh – blocks human p97 ATPase activity; inhibition, % at 8 µM; AID 1481; recombinant p97 ATPase, Kinase-Glo ATP luminescence, 3 h; hit rate 0.42% among 220,000; in the data active means inhibition above about 15%;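 further: 0% = DMSO vehicle and 100% = wells lacking enzyme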
Runt-SMMHC FRET – blocks binding of human RUNX1 Runt domain to CBFb-SMMHC | Cerulean-Runt/Venus-CBFb-SMMHC FRET ratio 530/480, 1 h | hit rate 0.74% among 220,000 | inhibition, % at 20 µM;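 active means mean inhibition across duplicate retests at 20 µM reaching about 50%, limit read from the data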;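 further: 0% = DMSO wells and 100% = wells with excess untagged CBFb-SMMHC; inhibitors lower the FRET ratio by blocking Runt binding to CBFb-SMMHC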
Runt-CBFb FRET – Runt domain-CBFb interaction inhibition. hit rate 0.46% among 220,000. Q01196+Q13951. Cerulean-Runt/Venus-CBFb FRET ratio 530/480, 1 h. inhibition, % at 20 µM;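 active means inhibition over about 50% at 20 µM in the single-dose screen, limit read from the data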;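 further: 0% = DMSO wells and 100% = excess unlabeled CBFb competitor control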
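test system = Cerulean-Runt domain fusion protein, energy donor | probe or stimulus = Venus-CBFb binding partner, 100 nM | incubation = two 1 h room-temperature incubations shielded from light | detection = fluorescence energy transfer, 422 nm excitation, 530/480 nm emission | measure = loss of energy transfer signal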
Tb hexokinase – blocks Trypanosoma brucei hexokinase 1 activity. inhibition, % at 10 µM. hit rate 0.11% among 220,000. recombinant TbHK1, G6PDH-coupled NADH A340. AID 1430;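 active means inhibition of 50% or more in the single-dose primary screen; inactive means inhibition below 50%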
An asterisk follows results filed as active. Compounds with a hit are over-represented: about 2.1% of the library has one in this group of screens.

COC(=O)C1=C(C)N=C2SC(C#N)=C(N)N2C1c1ccc(OCc2ccccc2)cc1 (configuration not stated) was read as Hck-Nef inh -2, RanGTP-Impb inh 25*, p97 ATPase inh -3, Runt-SMMHC FRET 11, Runt-CBFb FRET -20 and Tb hexokinase -6.
Screening CCC(=O)Nc1c(C#N)c2nc3ccccc3nc2n1C1CCCCC1 returned Hck-Nef inh 1, RanGTP-Impb inh 4, p97 ATPase inh 1, Runt-SMMHC FRET -26, Runt-CBFb FRET -5 and Tb hexokinase -4.
Clc1cc2c(c(CSc3nc4ccccc4n4cccc34)c1)OCOC2 was read as Hck-Nef inh 16, RanGTP-Impb inh 1, p97 ATPase inh 7, Runt-SMMHC FRET 1, Runt-CBFb FRET 1 and Tb hexokinase -20.
Screening CC1(C)CC(=O)C/C(=N/NC(=O)c2ccc(-c3ccccc3)cc2)C1 returned Hck-Nef inh 4, RanGTP-Impb inh 24*, p97 ATPase inh 5, Runt-SMMHC FRET -5, Runt-CBFb FRET -1 and Tb hexokinase -5.
`COc1ccc(CCN2CC(C(=O)NCCc3cccnc3)CCC2=O)cc1` (configuration not stated) gave RanGTP-Impb inh 4.
Screening Cn1c(N)c(C(=O)COC(=O)CC(NC(=O)c2ccccc2Cl)c2ccccc2)c(=O)n(C)c1=O (configuration not stated) returned Hck-Nef inh 23, RanGTP-Impb inh -1, p97 ATPase inh 1, Runt-SMMHC FRET -2, Runt-CBFb FRET -3 and Tb hexokinase -5.
`CC1(C)CC(=O)C=C(NCc2ccccc2)C1` gave Hck-Nef inh -1, RanGTP-Impb inh 0, p97 ATPase inh -1, Runt-SMMHC FRET -2, Runt-CBFb FRET -2 and Tb hexokinase 3.
For Cc1cc(=O)[nH]c(Nc2ccc(N(C)C)cc2)n1 the results were RanGTP-Impb inh 0.
Screening Cc1ccc2nc(NCc3ccccc3)c(C#N)cc2c1 returned Hck-Nef inh 13, RanGTP-Impb inh 38*, p97 ATPase inh 1, Runt-SMMHC FRET 83, Runt-CBFb FRET 42 and Tb hexokinase -2.
For CC(C)(C)C(=O)Nc1nc2c(s1)CN(Cc1ccccc1)CC2 the results were Hck-Nef inh 14, RanGTP-Impb inh 99*, p97 ATPase inh 3, Runt-SMMHC FRET 92*, Runt-CBFb FRET 77* and Tb hexokinase -1.
For COc1ccccc1[C@@H]1C(c2cccc(Cl)c2)=NN(c2ccccc2)[C@H]1C(=O)N1CCOC1=O the results were Hck-Nef inh 8, RanGTP-Impb inh 27*, p97 ATPase inh 7, Runt-SMMHC FRET 73*, Runt-CBFb FRET 32 and Tb hexokinase -9.
Screening C=CCn1c(=O)c(C(=O)Nc2ccccc2S(N)(=O)=O)c(O)c2ccccc21 returned Hck-Nef inh 16, RanGTP-Impb inh 1, p97 ATPase inh 11, Runt-SMMHC FRET 0, Runt-CBFb FRET -4 and Tb hexokinase -12.
For CC(C)Oc1ccc2c3c(c(=O)oc2c1)CCC3 the results were Hck-Nef inh 2, RanGTP-Impb inh 3, p97 ATPase inh -8, Runt-SMMHC FRET 0, Runt-CBFb FRET -3 and Tb hexokinase -15.
`O=C(O)CCC(=O)Nc1ccc(/C=C/C(=O)C2CC2)cc1` gave Hck-Nef inh 16, RanGTP-Impb inh -3, p97 ATPase inh 3 and Tb hexokinase -54.
Screening N#C/C(=C/c1ccc(N2CCCCCC2)o1)c1ccc(Cl)cc1 returned Hck-Nef inh -26, RanGTP-Impb inh 33*, p97 ATPase inh 0, Runt-SMMHC FRET 26, Runt-CBFb FRET 28 and Tb hexokinase 11.
`Cc1ccc(NC(=O)CCNC(=O)Cn2cnc3ccccc3c2=O)cc1F` gave RanGTP-Impb inh 11.
For COc1cc(/C=C2\CCCc3c2nc2ccccc2c3C(=O)O)cc(Br)c1O the results were RanGTP-Impb inh 0.
`Cc1cccc(N2CCN(C(=O)Cn3sc4nc(C)cc(C)c4c3=O)CC2C)c1` (configuration not stated) gave Hck-Nef inh 1, RanGTP-Impb inh 2, p97 ATPase inh 5, Runt-SMMHC FRET 74*, Runt-CBFb FRET -20 and Tb hexokinase 4.
`OCCN(CCO)Cc1ccc(Br)cc1` gave Hck-Nef inh -2, RanGTP-Impb inh -4, p97 ATPase inh 1, Runt-SMMHC FRET 4, Runt-CBFb FRET 1 and Tb hexokinase -9.
For COc1ccc(-c2ncc(CN3CCC(CO)(Cc4cccc(OC)c4)CC3)cn2)cc1 the results were Hck-Nef inh 6, RanGTP-Impb inh 82*, p97 ATPase inh 0, Runt-SMMHC FRET 26, Runt-CBFb FRET 8 and Tb hexokinase -8.
Screening COc1cccc(/C(O)=C/c2nc3ccc(C(=O)NCCc4cccc(C)c4)cc3[nH]c2=O)c1 returned Hck-Nef inh 0, RanGTP-Impb inh 43*, p97 ATPase inh -8, Runt-SMMHC FRET -54, Runt-CBFb FRET -4 and Tb hexokinase -8.
Screening Cc1ccc2nc3c(cc2c1)c(C)nn3-c1ccccc1 returned RanGTP-Impb inh 61*.
`CC1=NN(c2ccc(F)cc2)C(=O)C1C(c1cccc(O)c1)c1c(C)[nH]n(-c2ccc(F)cc2)c1=O` (configuration not stated) gave Hck-Nef inh -1, RanGTP-Impb inh 2, p97 ATPase inh 33*, Runt-SMMHC FRET 3, Runt-CBFb FRET 1 and Tb hexokinase -8.
